Screening data deposited in PubChem BioAssay by several laboratories.
Only some compounds are listed: those with a hit (about 2.4% of all), similar ones and a draw of the others.
MEX-5 binding: C. elegans MEX-5 TCR-2 RNA binding activity | Q9XUB2 | MEX-5/FITC-TCR2 RNA binding, fluorescence polarization; stronger effect = lower value | activity score (negative = inhibition of binding), % at 10 µM | 0.38% of 300,000 active;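 active = inhibition past about -25% in most replicates, and total fluorescence under double the plate's negative control median, limit read from the data; inconclusive = replicates evenly split on the limit, or fluorescence at least double controls; inactive = too little inhibition in most replicates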;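 note: 0% = DMSO and -100% = 5 µM competing unlabeled TCR2 RNA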
Runt-CBFb FRET: blocks binding of human RUNX1 Runt domain to CBFb; Cerulean-Runt/Venus-CBFb FRET ratio 530/480, 1 h; inhibition, % at 20 µM; 0.46% of 220,000 active; AID 1496;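 active = inhibition over about 50% at 20 µM in the single-dose screen, limit read from the data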;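 note: 0% = DMSO wells and 100% = excess unlabeled CBFb competitor control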
Target sequence (Q01196 whole entry, looked up, the tested form may be a part): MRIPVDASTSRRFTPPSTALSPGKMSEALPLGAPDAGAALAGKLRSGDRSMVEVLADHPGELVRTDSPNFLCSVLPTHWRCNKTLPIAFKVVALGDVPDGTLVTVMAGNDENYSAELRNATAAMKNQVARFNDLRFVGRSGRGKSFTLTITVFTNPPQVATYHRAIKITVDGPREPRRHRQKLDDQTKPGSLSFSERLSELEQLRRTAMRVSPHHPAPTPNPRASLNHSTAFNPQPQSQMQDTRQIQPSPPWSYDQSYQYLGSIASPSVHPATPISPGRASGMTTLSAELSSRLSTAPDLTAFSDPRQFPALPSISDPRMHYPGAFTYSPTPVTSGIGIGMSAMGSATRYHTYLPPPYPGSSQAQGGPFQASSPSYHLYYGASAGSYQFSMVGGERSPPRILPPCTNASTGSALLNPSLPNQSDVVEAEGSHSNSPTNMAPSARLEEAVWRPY
Target sequence (Q13951 whole entry, looked up, the tested form may be a part): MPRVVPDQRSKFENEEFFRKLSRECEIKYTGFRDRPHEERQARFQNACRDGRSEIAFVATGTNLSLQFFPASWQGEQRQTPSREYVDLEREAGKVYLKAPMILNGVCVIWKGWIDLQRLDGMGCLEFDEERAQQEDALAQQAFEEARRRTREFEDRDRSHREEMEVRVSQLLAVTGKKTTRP
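test system = Cerulean-Runt domain fusion protein, energy donor | probe or stimulus = Venus-CBFb binding partner, 100 nM | incubation = two 1 h room-temperature incubations shielded from light | detection = fluorescence energy transfer, 422 nm excitation, 530/480 nm emission | measure = loss of energy transfer signal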
EBV gp42 block: EBV gp42 inhibition; 0.42% of 220,000 active; Fluorescence polarization binding assay, mP read-out; Q1HVG2; inhibition, % (tested at 21.74 µM); in the data active = inhibition above about 50%
LANA-H2B inh: blocks KSHV LANA binding to histone H2A/H2B. inhibition, % (no concentration beside the values). 0.6% of 320,000 active. cell-free LANA-H2A/H2B peptide, fluorescence polarization. Q9QR71; in the data active = inhibition mostly above about 10%, no sharp cut-off; inactive = mostly below about 6.7%
RanGTP-Impb inh: disruptors of Ran-importin-beta complex formation – biochemical, FRET, CFP-Ran, YFP-importin-beta, homogeneous, primary screen; cell-free CFP-Ran/YFP-importin-beta FRET ratio; inhibition, % (no concentration beside the values); 1.1% of 300,000 active; AID 2216;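 active = more than half of the replicate wells show a fall in the fluorescence ratio signal beyond about 16%, limit read from the data, passing the limit was not always enough; inconclusive = exactly half of the replicate wells pass the set limit; inactive = fewer than half of replicates pass the limit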;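 note: 0% = DMSO wells and 100% = Ran loaded with GDP instead of GTP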
Runt-SMMHC FRET: blocks binding of human RUNX1 Runt domain to CBFb-SMMHC; Q01196+Q13951; Cerulean-Runt/Venus-CBFb-SMMHC FRET ratio 530/480, 1 h; inhibition, % at 20 µM; 0.74% of 220,000 active;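 active = mean inhibition across duplicate retests at 20 µM reaching about 50%, limit read from the data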;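 note: 0% = DMSO wells and 100% = wells with excess untagged CBFb-SMMHC; inhibitors lower the FRET ratio by blocking Runt binding to CBFb-SMMHC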
Starred values were filed as active, the others as inactive; ? = inconclusive; / = not tested or not shown.

SMILES | MEX-5 binding | Runt-CBFb FRET | EBV gp42 block | LANA-H2B inh | RanGTP-Impb inh | Runt-SMMHC FRET
O=C1O[C@@H]([C@H](O)CO)C(O)=C1O | -3 | / | / | 0 | -3 | /
N=c1oc2ccccc2cc1C(=O)Nc1ccccc1 | -3 | / | / | 6 | 3 | /
COc1ccc(CCNC(=O)C2CCC(C(C)(C)C)CC2)cc1OC (configuration not stated) | -3 | / | / | 58* | -1 | /
N#C/C(=C\c1ccc(O)c([N+](=O)[O-])c1)C(=O)NCc1ccccc1 | -2 | -2 | -9 | -2 | 3 | 1
COc1cc(C(=O)NC(=S)NNC(=O)c2cnccn2)cc(OC)c1OC | -47* | 6 | 1 | 3 | 0 | 12
COc1cc(C2C=C(c3cccs3)Nc3ncnn32)cc(OC)c1OC (configuration not stated) | / | 20 | 105* | / | / | 93*
CC1=C(C#N)C(=O)N(C2CCS(=O)(=O)C2)C(=O)/C1=C\c1ccco1 (configuration not stated) | -99* | 12 | 124* | 14 | -3 | -144
CCC(C)n1c(=N)c(C#N)cc2c(=O)n3cccc(C)c3nc21 (configuration not stated) | ? | 104* | -18 | 6 | 0 | 91*
Cc1cc(C)c(NC(=O)CSCc2nc3sc(C)c(C)c3c(=O)[nH]2)c(Cl)c1 | / | / | / | 55* | / | /
Cc1ccc(S(=O)(=O)N(C)c2ccc(C(=O)Nc3cccnc3)cc2)cc1 | -2 | / | / | -1 | / | /
CC1=Nc2ccccc2/C1=C/c1c(N)n2c(S(=O)(=O)C(C)C)nsc2nc1=O | 1 | 9 | -5 | 5 | / | 27
Cc1cc2oc(=O)cc(CN(C)Cc3cccc(F)c3)c2cc1C | 2 | / | / | 2 | 1 | /
CCOC(=O)C1=C(c2ccccc2)OC(N)=C(C#N)C1c1ccc(Cl)s1 (configuration not stated) | -1 | 0 | 0 | 2 | 8 | 10
CCN(CC)CCN1C2=C(C(=O)CC(C)(C)C2)C(c2cccc(F)c2)C2=C1CC(C)(C)CC2=O | -1 | 83* | 140* | 1 | 96* | 86*
CSc1nc2c(c(=O)[nH]1)C(c1cccc(Cl)c1)CC(=O)N2 (configuration not stated) | 1 | 2 | -10 | 0 | 0 | -2
Cc1ccc2nc(NCC(N)=O)nc(-c3ccccc3)c2c1 | 2 | 24 | -5 | 1 | 20* | 47
N#Cc1c(-c2ccccc2)cc2nc3ccccc3n2c1N | -3 | 7 | 8 | -5 | 17* | 10
CCC[C@@H](NS(=O)(=O)c1ccc(C)cc1)C(=O)Oc1ccc2c3c(c(=O)oc2c1)CCC3 | 1 | 10 | -18 | 0 | 1 | 13
COCCCC1CCN(C(=O)c2cc(COc3ccc(C)nc3)on2)CC1 | -2 | / | / | -1 | 5 | /
COc1cccc(C2=NOC(C(=O)N3CCc4ccccc4C3)C2)c1 (configuration not stated) | -1 | / | 4 | -7 | 23* | -2
C=CCN(c1ccccc1OC)S(=O)(=O)c1cccc(C(=O)OCC(=O)N2CC(C)OC(C)C2)c1 (configuration not stated) | / | / | / | 1 | / | /
FC(F)(F)c1cc(-c2cccs2)nc2cc(-c3cccs3)nn12 | 0 | -5 | -5 | 0 | 43* | -32
Cc1ccc2c3c(cccc13)-c1ccccc1C2=O | -10 | 19 | 62* | / | 64* | 63*
Cc1ccc(Cn2c(=N)c(C(=O)NCc3ccco3)cc3c(=O)n4ccccc4nc32)cc1 | -2 | 29 | 4 | 2 | 114* | /
COc1ccc(C(=O)NCCCc2nc3ccccc3n2Cc2ccccc2C)cc1OC | 0 | -10 | -7 | 1 | 2 | -4
SMILES | MEX-5 binding | Runt-CBFb FRET | EBV gp42 block | LANA-H2B inh | RanGTP-Impb inh | Runt-SMMHC FRET
COc1ccc(C(=O)Nc2cccc(-c3cc4ccccc4oc3=O)c2)cc1[N+](=O)[O-] | / | -5 | 58* | 0 | / | -6
N#Cc1cnn(-c2cccc(Cl)c2)c1-n1cccc1 | 2 | 0 | -13 | 5 | -2 | 3
CC(C)CC(=O)Nc1ccnn1C1CCN(C(=O)c2ccc(Cl)cc2F)CC1 | -3 | / | / | -3 | 2 | /
C=C(C)C1(O)OC(=O)C=C1OC (configuration not stated) | -1 | -4 | -15 | -11 | ? | -1
COCCn1c(SCC(=O)NC2CCCCC2)nnc1-c1ccncc1 | -1 | / | / | -7 | 3 | /
O=C(O)c1ccccc1C(=O)N1CCN(S(=O)(=O)c2cccc(C(F)(F)F)c2)CC1 | / | / | / | 43* | / | /
O=C(O)CCCNS(=O)(=O)c1ccc2c(c1)OCCCO2 | -2 | 0 | 2 | 2 | -2 | 3
